Here are results for 24 compounds from ChEMBL document CHEMBL1145971, “Design and synthesis of the potent, orally available, brain-penetrable arylpyrazole class of neuropeptide Y5 receptor antagonists” (J Med Chem, 2003).

Series [1] deals with T1, Neuropeptide Y receptor type 5 (Homo sapiens, UniProt Q15761).
T1 sequence (Q15761 whole entry): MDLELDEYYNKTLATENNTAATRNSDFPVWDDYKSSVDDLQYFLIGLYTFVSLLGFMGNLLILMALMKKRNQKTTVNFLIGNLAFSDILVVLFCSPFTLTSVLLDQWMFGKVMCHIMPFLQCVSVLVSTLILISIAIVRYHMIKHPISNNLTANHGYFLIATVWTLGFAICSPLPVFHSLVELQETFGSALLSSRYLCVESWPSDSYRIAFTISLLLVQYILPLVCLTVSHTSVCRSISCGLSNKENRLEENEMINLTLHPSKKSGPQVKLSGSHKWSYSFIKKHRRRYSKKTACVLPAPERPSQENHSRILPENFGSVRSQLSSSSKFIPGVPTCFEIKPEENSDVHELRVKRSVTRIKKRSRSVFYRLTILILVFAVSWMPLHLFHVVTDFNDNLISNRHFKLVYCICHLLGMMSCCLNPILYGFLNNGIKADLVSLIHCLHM
Nature of the series: Inhibition of [125I]PYY binding to human recombinant Neuropeptide Y receptor type 5 in LMtk-cells. In outline:
(§1)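 Radioligand displacement used [125I]PYY on human recombinant Y5 receptors expressed in LMtk- cells. Values are mean ± SE, n = 3.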

In series [2] the target is T1, Neuropeptide Y receptor type 5. Kind of series: Inhibition of [125I]PYY binding human recombinant Neuropeptide Y receptor type 5 in LMtk-cells. An outline of the steps: as §1
The target is the same in series [3]. Kind of series: Antagonistic activity of compound was determined by its ability to inhibit NPY induced [Ca2+]i increases in CHO cells which expressed the recombinant human Neuropeptide Y receptor type 5. It counts as functional, cell-based. In outline:
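Human recombinant Y5 receptor co-expressed with Gqi5 in CHO cells. Cells were stimulated with 100 nM NPY and inhibition of the intracellular Ca2+ rise was measured. IC50 is given as mean ± SE, n = 3.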

Series [4] is described as follows: Half life (10 mg/kg) was determined in SD rats when administered perorally. It counts as ADME, organism-based. The following applies: Sprague-Dawley, rat, in vivo, po. In outline: (§2)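 Pharmacokinetics in SD rats: intravenous dose 1 mg/kg and oral dose 10 mg/kg. Parameters derived from plasma levels were t1/2, Vdss and CLtot (iv), and t1/2, Tmax, Cmax and F (po).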

Series [5] is described as follows: Half life (1 mg/kg) was determined in SD rats when administered intravenously. It counts as ADME, organism-based. Particulars: Sprague-Dawley, rat, in vivo, iv. An outline of the steps:
as §2

A short description of series [6]: Total body clearance was determined in SD rats when administered intravenously, at 1 mg/kg compound dosage. It counts as ADME, organism-based. The arrangement: dose 1 mg/kg, route intravenous. Particulars: Sprague-Dawley, rat, in vivo, iv, read-out: CLtotal. An outline of the steps:
as §2

The nature of series [7]: Bioavailability was determined for compound in SD rats when administered perorally at 10 mg/kg. It counts as ADME, organism-based. The following applies: Sprague-Dawley, rat, in vivo, po, read-out: Fmean. In outline: as §2
Series [8] can be described thus: The concentration in brain was determined in SD rats at 2 hr after peroral administration of 10 mg/kg. It counts as ADME, organism-based. The arrangement: dose 10 mg/kg, route oral. Particulars: Sprague-Dawley, rat, po.
A short description of series [9]: Volume of distribution was determined in SD rats when administered intravenously, at 1 mg/kg compound dosage. It counts as ADME, organism-based. Set-up: dose 1 mg/kg, route intravenous. The following applies: Sprague-Dawley, rat, in vivo, iv, read-out: Vdss. An outline of the steps: as §2
Series [10] is described as follows: Time required for peak plasma concentration was determined for compound in SD rats when administered perorally at 10 mg/kg. It counts as ADME, organism-based. Set-up: dose 10 mg/kg, route oral. The following applies: Sprague-Dawley, rat, po. In outline: as §2
For another series, the system named is Rattus norvegicus. Kind of series: Peak plasma concentration was determined for compound in SD rats when administered perorally at 10 mg/kg. The arrangement: dose 10 mg/kg, route oral. It counts as ADME, organism-based. Particulars: in vivo, po. An outline of the steps: as §2

A value given as a limit tells only on which side of the number the result lay.

The term Ki denotes a dissociation constant, usually derived from enzyme kinetics or from competition with a known ligand. Turning to `O=C(Nc1cc(-c2ccccc2Cl)n[nH]1)C1Cc2ccccc2C1`, the Ki in series [1] came out at 450 nM.
By IC50 is commonly meant the concentration that inhibits the measured activity by half. In the case of `O=C(Nc1cc(-c2ccc(Cl)cc2)n[nH]1)c1cccc2ccccc12`, in series [2], the IC50 was over 1000 nM.
Consider `O=C(Cc1ccc2ccccc2c1)Nc1cc(-c2ccc(Cl)cc2)n[nH]1`, for which the IC50 in series [2] stood at 47 nM.
As to `Cc1ccc(-c2cc(NC(=O)C3Cc4ccccc4C3)[nH]n2)cc1`, the Ki in series [1] is 80 nM.
As for `O=C(Nc1cc(-c2cccc(Cl)c2)n[nH]1)C1Cc2ccccc2C1`, the Ki in [1] is 120 nM.
With `COc1ccc(-c2cc(NC(=O)C3Cc4ccccc4C3)[nH]n2)cc1`, the Ki in series [1] was 62 nM.
On to `O=C(Nc1cc(-c2ccc(Cl)cc2)n[nH]1)c1ccccc1`, for which the IC50 in [2] is over 1000 nM.
As for `O=C(CCCc1ccccc1)Nc1cc(-c2ccc(Cl)cc2)n[nH]1`, in series [2], the IC50 came out at 443 nM.
As to `COc1ccc(-c2cc(NC(=O)C3Cc4ccccc4C3)[nH]n2)cc1OC`, in series [1], the Ki turned out to be 33 nM.
As for `O=C(Cc1cccc2ccccc12)Nc1cc(-c2ccc(Cl)cc2)n[nH]1`, the half-maximal inhibitory concentration (IC50) in series [2] is 317 nM.
In the case of `CC(C)Oc1ccc(-c2cc(NC(=O)C3Cc4ccccc4C3)[nH]n2)cc1`, the Ki in [1] is 92 nM.
For `O=C(Nc1cc(-c2ccccc2)[nH]n1)C1Cc2ccccc2C1`, the Ki in [1] turned out to be 260 nM.
Turning to `O=C(O)CCc1cccc(CC(=O)Nc2cc(-c3ccc(Cl)cc3)n[nH]2)c1`, the inhibition constant (Ki) in series [1] worked out at 16 nM. For the same compound, the IC50 in [2] turned out to be 16.3 nM.
On to `COc1ccc(-c2cc(NC(=O)Cc3ccc4ccccc4c3)[nH]n2)cc1OC`, for which, in series [1], the Ki stood at 8.3 nM.
For the compound `O=C(CCc1ccccc1)Nc1cc(-c2ccc(Cl)cc2)n[nH]1`, in [2], the half-inhibitory concentration (IC50) is over 1000 nM.
For `O=C(Cc1ccccc1)Nc1cc(-c2ccc(Cl)cc2)n[nH]1`, the IC50 in [2] worked out at 803 nM.
Still for that read-out and setting: the figure for `O=C(Nc1cc(-c2ccc(Cl)cc2)n[nH]1)c1ccc(-c2ccccc2)cc1` is over 1000 nM.
Regarding `O=C(Nc1cc(-c2ccc(Cl)cc2)n[nH]1)c1ccc2ccccc2c1`, the 50% inhibitory concentration (IC50) in series [2] was over 1000 nM.
As for `O=C(Nc1cc(-c2ccc(Cl)cc2)n[nH]1)C1Cc2ccccc2C1`, the Ki in [1] came out at 59 nM.
On to `COc1ccc(-c2cc(NC(=O)C3Cc4ccc5ccccc5c4C3)[nH]n2)cc1OC` (racemic), for which the Ki in series [1] was determined as 2.8 nM.
Turning to `O=C(Nc1cc(-c2ccncc2)[nH]n1)C1Cc2ccc3ccccc3c2C1` (racemic), the Ki in [1] came to 10 nM.
Regarding `CCc1cc(-c2cc(NC(=O)C3Cc4ccc5ccccc5c4C3)[nH]n2)ccn1` (racemic), the Ki in series [1] is 7.3 nM.
As for `CCc1cc(-c2cc(NC(=O)C3Cc4ccc5ccccc5c4C3)[nH]n2)ccn1` (stereo in doubt; (+)-7), in series [1], the Ki was 25 nM. For the same compound, in series [3], the IC50 was found to be 28 nM.
The half-life is the time needed for the level to fall by half in the phase considered. Higher therefore signals slow decline. What is called Tmax is the time from dosing to the highest level. For orientation: Cmax means the maximum level reached in the sampled fluid or tissue. In the case of `CCc1cc(-c2cc(NC(=O)C3Cc4ccc5ccccc5c4C3)[nH]n2)ccn1` (stereo in doubt; (-)-7), the Ki in series [1] was found to be 3.5 nM. The half-life is 114 min in series [4] and 52.8 min in series [5]. The clearance in series [6] worked out at 9.52 mL/min/kg. The bioavailability in series [7] was 70%. Moreover, the concentration at 2 h in series [8] stood at 450 nM. In addition, the Vd in series [9] is 0.62 L/kg. For the same compound, the Tmax in series [10] worked out at 2 h. In the series with Rattus norvegicus, this compound had a Cmax of 5 µM. Moreover, the IC50 in series [3] amounted to 14 nM.
